Active and inactive are the calls of the source. The calls are words filed in the database; no cut-off is given here.
Experiments:
[1] = system: Mus musculus; experiment: Anti-obesity activity in 16 hrs fasted db/db-induced obese C57BL/6J mouse model assessed as reduction in fasting blood glucose level at 20 mg/kg, po measured after 4 weeks; format: functional, organism-based
[2] = Drug level in C57BL/6J mouse brain at 4 hrs post-dose by equilibrium dialysis method; format: ADME, tissue-based; details: in vivo
Summary of the method: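 Unbound brain level derived from brain concentration after 20 mg/kg oral dose, multiplied by unbound fraction from brain-homogenate equilibrium dialysis; given at Cmax and at 4 h.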

[3] = Half life in C57BL/6J mouse serum assessed as 4-(2-Amino-8-methyl-5,6,7,8-tetrahydroquinazolin-4-yl)phenol level at 20 mg/kg, po by LC-MS/MS analysis; format: ADME, organism-based; details: in vivo
Summary of the method: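 Male C57BL/6J mice (6-8 weeks, 20 ± 5 g) fasted overnight (12-16 h) got a single 20 mg/kg oral dose as 2.5 mg/mL suspension in 1% w/v gum acacia; n=5 per time point. Serum and brain (PBS homogenate 1:6 w/v) sampled up to 24 h. Parent and demethylated metabolite quantified by LC-MS/MS after liquid-liquid extraction (C18, MRM, phenacetin internal standard; linear 0.25-200 ng/mL). Two-compartment open model fit.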

[4] = system: Mus musculus; experiment: Anti-obesity activity in high fat diet-induced obese C57BL/6J mouse model assessed as change in blood total cholesterol level at 10 to 20 mg/kg, po measured after 6 weeks; format: functional, organism-based
Summary of the method: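 At the end of treatment (six weeks HFD, four weeks db/db), mice euthanized with avertin 350 mg/kg. Blood taken by cardiac puncture into 3.8% sodium citrate. Plasma separated at 4000 rpm and stored at -80 °C. TG, TC, HDLc and LDLc measured on a bio-analyzer.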

[5] = target: T1, D(4) dopamine receptor (Homo sapiens) (UniProt P21917); experiment: Agonist activity at D4 receptor (unknown origin)
T1 sequence (whole entry): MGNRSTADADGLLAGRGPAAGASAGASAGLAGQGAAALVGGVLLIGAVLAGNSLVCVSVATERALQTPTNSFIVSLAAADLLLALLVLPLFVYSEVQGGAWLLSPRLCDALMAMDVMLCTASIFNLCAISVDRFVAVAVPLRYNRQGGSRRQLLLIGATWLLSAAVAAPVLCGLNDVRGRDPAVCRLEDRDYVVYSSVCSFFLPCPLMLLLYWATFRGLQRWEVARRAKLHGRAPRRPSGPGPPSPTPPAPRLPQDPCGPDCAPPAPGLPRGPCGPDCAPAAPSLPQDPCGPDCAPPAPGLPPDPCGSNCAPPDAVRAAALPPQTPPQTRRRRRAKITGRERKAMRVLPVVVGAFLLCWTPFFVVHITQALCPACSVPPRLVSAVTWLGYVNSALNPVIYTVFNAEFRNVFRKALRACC

[6] = system: Mus musculus; experiment: Anti-obesity activity in 16 hrs fasted db/db-induced obese C57BL/6J mouse model assessed as change in blood TG level at 20 mg/kg, po measured after 6 weeks; format: functional, organism-based
[7] = target: T2, Muscarinic acetylcholine receptor M1 (Homo sapiens) (UniProt P11229); experiment: Agonist activity at M1R (unknown origin) expressed in HEK293 cells harboring luc2P/NFAT-RE plasmid at 10 uM after 6 to 8 hrs by luciferase reporter gene assay; format: cell-based
T2 sequence (whole entry): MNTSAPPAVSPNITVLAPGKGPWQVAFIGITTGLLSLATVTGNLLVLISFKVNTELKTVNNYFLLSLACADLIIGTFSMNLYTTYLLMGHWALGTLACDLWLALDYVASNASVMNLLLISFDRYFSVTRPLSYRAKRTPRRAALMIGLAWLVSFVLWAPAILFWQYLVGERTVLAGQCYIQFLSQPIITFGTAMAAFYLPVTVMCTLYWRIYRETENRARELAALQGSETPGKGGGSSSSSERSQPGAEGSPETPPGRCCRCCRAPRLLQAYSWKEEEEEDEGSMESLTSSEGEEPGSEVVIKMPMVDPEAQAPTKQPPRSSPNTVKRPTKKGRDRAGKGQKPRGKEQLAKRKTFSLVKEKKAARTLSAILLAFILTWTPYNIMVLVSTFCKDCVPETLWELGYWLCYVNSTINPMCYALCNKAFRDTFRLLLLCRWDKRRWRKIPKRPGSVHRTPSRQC
Summary of the method: (§1)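 NFAT-RE luciferase assay in HEK293T cells transiently co-transfected with luc2P/NFAT-RE plasmid and receptor plasmid. Cells plated in DMEM and incubated overnight at 37 °C, 5% CO₂. Compounds and reference ligands applied for 6-8 h. Luciferase read after adding Bright-Glo substrate (1 mg/ml final).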

[8] = target: Histamine H1 receptor (Homo sapiens) (UniProt P35367); experiment: Agonist activity at H1R (unknown origin) expressed in HEK293 cells harboring luc2P/NFAT-RE plasmid at 10 uM after 6 to 8 hrs by luciferase reporter gene assay; format: cell-based; summary of the method: as §1
Chain of Histamine H1 receptor (Homo sapiens) (P35367 whole entry): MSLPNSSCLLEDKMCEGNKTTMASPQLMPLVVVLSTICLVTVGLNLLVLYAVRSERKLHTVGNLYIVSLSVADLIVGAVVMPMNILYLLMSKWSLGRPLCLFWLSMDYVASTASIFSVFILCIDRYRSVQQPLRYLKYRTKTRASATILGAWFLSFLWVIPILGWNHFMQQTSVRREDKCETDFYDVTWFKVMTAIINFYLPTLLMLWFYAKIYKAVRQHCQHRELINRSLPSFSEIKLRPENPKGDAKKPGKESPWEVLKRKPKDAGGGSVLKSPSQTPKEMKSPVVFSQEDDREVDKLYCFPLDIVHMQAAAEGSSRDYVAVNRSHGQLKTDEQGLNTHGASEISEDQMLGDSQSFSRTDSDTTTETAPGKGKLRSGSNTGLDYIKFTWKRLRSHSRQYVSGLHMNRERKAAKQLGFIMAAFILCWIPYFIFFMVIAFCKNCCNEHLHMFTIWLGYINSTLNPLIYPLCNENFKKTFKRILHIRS

[9] = Fraction unbound in C57BL/6J mouse brain by equilibrium dialysis method; format: ADME, tissue-based
Summary of the method: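 Plasma protein binding and unbound fraction in mouse brain tissue homogenate measured by equilibrium dialysis.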

[10] = Ratio of AUClast in C57BL/6J mouse brain assessed as 4-(2-Amino-8-methyl-5,6,7,8-tetrahydroquinazolin-4-yl)phenol level to AUClast in C57BL/6J mouse brain; format: ADME, tissue-based; details: in vivo
Summary of the method: (§2)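 Male C57BL/6J mice (6–8 weeks) were fasted 12–16 h, then given a single oral dose of 20 mg/kg as a 2.5 mg/mL suspension in 1% gum acacia/water (n=5 per time point). Serum and brain (homogenised 1:6 in PBS) were sampled up to 24 h. Parent and demethylated metabolite were measured by LC-MS/MS (range 0.25–200 ng/mL). AUC ran to the last observation.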

[11] = target: T3, G-protein coupled bile acid receptor 1 (Homo sapiens) (UniProt Q8TDU6); experiment: Agonist activity at Gs-coupled GPBAR1 (unknown origin) expressed in HEK293T cells assessed as inhibition of forskolin-stimulated cAMP accumulation preincubated for 10 to 15 followed by forskolin-stimulation by Glo-sensor assay; format: functional, cell-based
T3 sequence (whole entry): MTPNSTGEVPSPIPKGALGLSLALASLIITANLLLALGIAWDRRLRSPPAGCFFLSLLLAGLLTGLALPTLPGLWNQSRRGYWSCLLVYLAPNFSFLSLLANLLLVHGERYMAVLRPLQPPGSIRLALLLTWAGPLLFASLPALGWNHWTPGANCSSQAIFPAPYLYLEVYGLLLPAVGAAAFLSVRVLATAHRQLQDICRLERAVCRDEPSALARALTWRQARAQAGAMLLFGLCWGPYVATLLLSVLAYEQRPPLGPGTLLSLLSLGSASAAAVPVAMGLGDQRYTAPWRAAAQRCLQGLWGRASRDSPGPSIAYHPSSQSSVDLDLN

[12] = Ratio of AUClast in C57BL/6J mouse brain assessed as 4-(2-Amino-8-methyl-5,6,7,8-tetrahydroquinazolin-4-yl)phenol level to AUClast in C57BL/6J mouse serum assessed as 4-(2-Amino-8-methyl-5,6,7,8-tetrahydroquinazolin-4-yl)phenol level; format: ADME; summary of the method: as §2

For COc1ccc(-c2nc(N)nc3c2CCCC3C)cc1 (racemic), the Activity [1] was “Active”, the Drug uptake [2] was 20.8 nM and the t1/2 [3] was 2.1 h. The Activity [4] was “inactive”, the Activity [5] was “inactive” and the Activity [6] was “inactive”. The Activity [7] was “inactive”, the Activity [8] was “inactive” and the fraction unbound [9] was 0.284. For the same compound, the “Ratio AUC” value [10] was 32.4%, the Activity [11] was “inactive” and the “Ratio AUC” value [12] was 6.1%.

From ChEMBL document CHEMBL4393678, “Novel Tetrahydroquinazolinamines as Selective Histamine 3 Receptor Antagonists for the Treatment of Obesity” (J Med Chem, 2019)
